Legend:
HT-29 = assay: Antiproliferative activity against HT29 cells; assay type: functional, cell-based; conditions: Homo sapiens
MCF7 = assay: Antiproliferative activity against MCF7 cells; assay type: functional, cell-based; conditions: Homo sapiens
[1] = Stability in phosphate buffer; assay type: physicochemical
[2] = biological target: Prostaglandin G/H synthase 1 (Homo sapiens) (UniProt P23219); assay: Inhibition of COX1 by human platelet assay; parameters: concentration or dose not given beside the values; conditions: concentration not given here
Chain of Prostaglandin G/H synthase 1 (Homo sapiens) (P23219 whole entry): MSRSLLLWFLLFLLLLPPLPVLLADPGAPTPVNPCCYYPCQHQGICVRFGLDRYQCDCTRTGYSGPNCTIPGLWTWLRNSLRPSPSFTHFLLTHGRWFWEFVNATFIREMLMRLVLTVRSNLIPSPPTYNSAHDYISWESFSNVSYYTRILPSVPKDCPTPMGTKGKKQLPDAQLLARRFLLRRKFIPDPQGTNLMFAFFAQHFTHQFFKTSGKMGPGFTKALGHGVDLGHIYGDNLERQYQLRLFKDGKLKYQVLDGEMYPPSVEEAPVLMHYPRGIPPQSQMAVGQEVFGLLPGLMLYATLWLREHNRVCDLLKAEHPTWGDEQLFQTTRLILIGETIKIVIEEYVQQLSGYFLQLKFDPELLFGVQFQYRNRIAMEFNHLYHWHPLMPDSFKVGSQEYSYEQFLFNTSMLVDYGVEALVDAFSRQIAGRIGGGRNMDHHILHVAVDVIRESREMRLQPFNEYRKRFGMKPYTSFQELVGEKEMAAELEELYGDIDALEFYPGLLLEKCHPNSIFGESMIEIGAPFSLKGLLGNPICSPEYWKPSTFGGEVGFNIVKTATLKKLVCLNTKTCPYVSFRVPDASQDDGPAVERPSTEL
Procedure, shortened: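 Enzyme activities measured in human platelets incubated for 60 min in buffer solution at 37 °C. 12-LOX activity was read out as formation of 12(S)-HETE. COX-1 activity was read out as formation of its eicosanoid product.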

[3] = system: Arachidonate 12-lipoxygenase, platelet type (Homo sapiens); assay: Inhibition of LOX12 by human platelet assay; parameters: concentration or dose not given beside the values; conditions: concentration not given here

| SMILES | IC50 (HT-29) [µM] | IC50 (MCF7) [µM] | Stability [1] | inhibition [2] [%] | inhibition [3] [%] |
| --- | --- | --- | --- | --- | --- |
| CC(=O)OCC(OC(C)=O)C(OC(C)=O)C(Cn1c2nc(=O)n(COC(=O)C(C)c3ccc(CC(C)C)cc3)c(=O)c-2nc2cc(C)c(C)cc21)OC(C)=O (stereo not drawn) | 12.1 | 12.3 | Stable | 15 | < 11 |
| O=c1[nH]cc(F)c(=O)[nH]1 [FLUOROURACIL] | 7.3 | – | – | – | – |
| CC(=O)OCC(OC(C)=O)C(OC(C)=O)C(Cn1c2nc(=O)n(CCOC(=O)C(C)c3ccc(CC(C)C)cc3)c(=O)c-2nc2cc(C)c(C)cc21)OC(C)=O (stereo not drawn) | 12.7 | 14.9 | Stable | 15 | < 11 |
| CC(=O)OCC(OC(C)=O)C(OC(C)=O)C(Cn1c2nc(=O)n(CCCOC(=O)C(C)c3ccc(CC(C)C)cc3)c(=O)c-2nc2cc(C)c(C)cc21)OC(C)=O (stereo not drawn) | 9.3 | 7.8 | Stable | 15 | < 11 |
| CC(=O)OCC(OC(C)=O)C(OC(C)=O)C(Cn1c2nc(=O)n(CCCCCOC(=O)C(C)c3ccc(CC(C)C)cc3)c(=O)c-2nc2cc(C)c(C)cc21)OC(C)=O (stereo not drawn) | 13.1 | 9.5 | Stable | 43 | < 11 |
| CC(=O)OCC(OC(C)=O)C(OC(C)=O)C(Cn1c2nc(=O)n(CCO)c(=O)c-2nc2cc(C)c(C)cc21)OC(C)=O (stereo not drawn) | > 100 | > 100 | – | – | – |
| CC(C)Cc1ccc([C@H](C)C(=O)O)cc1 [DEXIBUPROFEN] | > 1000 | 795 | – | 90 | – |
| CC(=O)OCC(OC(C)=O)C(OC(C)=O)C(Cn1c2nc(=O)[nH]c(=O)c-2nc2cc(C)c(C)cc21)OC(C)=O (stereo not drawn) | 90.9 | 53.4 | – | – | – |
| CC(=O)OCC(OC(C)=O)C(OC(C)=O)C(Cn1c2nc(=O)n(CCCCOC(=O)C(C)c3ccc(CC(C)C)cc3)c(=O)c-2nc2cc(C)c(C)cc21)OC(C)=O (stereo not drawn) | 10.5 | 9.5 | Stable | 37 | < 11 |
